Laboratory results published in ChEMBL document CHEMBL3576764, “α-Ketoamino acid ester derivatives as promising MAO inhibitors” (Bioorg Med Chem Lett, 2014).

Assays:
[1] = biological target: T1, Amine oxidase [flavin-containing] A (Rattus norvegicus, UniProt P21396); experiment: Inhibition of MAO-A in rat liver mitochondria using serotonin as substrate preincubated with enzyme for 60 mins prior to substrate addition
T1 sequence (P21396 whole entry): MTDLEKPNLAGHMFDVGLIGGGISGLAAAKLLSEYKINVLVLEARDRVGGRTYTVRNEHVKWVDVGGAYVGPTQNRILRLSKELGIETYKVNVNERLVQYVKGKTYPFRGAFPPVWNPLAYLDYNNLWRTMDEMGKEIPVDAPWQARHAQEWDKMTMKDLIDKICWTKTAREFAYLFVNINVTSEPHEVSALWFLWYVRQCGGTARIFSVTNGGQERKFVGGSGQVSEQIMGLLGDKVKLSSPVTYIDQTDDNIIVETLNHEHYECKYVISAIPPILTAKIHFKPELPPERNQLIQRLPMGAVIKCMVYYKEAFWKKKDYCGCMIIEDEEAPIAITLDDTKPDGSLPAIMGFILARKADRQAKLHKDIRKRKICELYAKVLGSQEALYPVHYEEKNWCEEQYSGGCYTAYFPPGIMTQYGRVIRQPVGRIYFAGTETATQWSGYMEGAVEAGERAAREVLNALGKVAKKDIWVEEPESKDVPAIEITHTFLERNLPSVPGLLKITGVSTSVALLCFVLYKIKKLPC

[2] = biological target: T2, Amine oxidase [flavin-containing] B (Bos taurus, UniProt P56560); experiment: Inhibition of MAO-B in bovine brain mitochondria using benzylamine as substrate
T2 sequence (P56560 whole entry): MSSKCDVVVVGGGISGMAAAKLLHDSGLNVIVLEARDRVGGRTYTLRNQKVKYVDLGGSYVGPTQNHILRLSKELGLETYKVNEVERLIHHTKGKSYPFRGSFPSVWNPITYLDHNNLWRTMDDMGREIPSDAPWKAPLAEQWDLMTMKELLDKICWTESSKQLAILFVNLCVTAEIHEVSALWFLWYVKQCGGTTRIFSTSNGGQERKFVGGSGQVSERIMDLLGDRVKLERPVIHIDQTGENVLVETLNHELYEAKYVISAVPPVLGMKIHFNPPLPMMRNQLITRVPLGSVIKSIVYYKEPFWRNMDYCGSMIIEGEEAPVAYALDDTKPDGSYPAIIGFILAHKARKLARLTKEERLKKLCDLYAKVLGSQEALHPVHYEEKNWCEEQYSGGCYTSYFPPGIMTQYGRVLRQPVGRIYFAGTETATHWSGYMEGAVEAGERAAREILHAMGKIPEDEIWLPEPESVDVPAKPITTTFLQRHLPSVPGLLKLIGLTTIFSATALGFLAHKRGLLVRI

[3] = Selectivity index, ratio of IC50 for MAO-B in bovine brain mitochondria to IC50 for MAO-A in rat liver mitochondria
Summary of the method: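 Enzyme source was mitochondria: rat liver for MAO-A, and bovine brain for MAO-B. Compounds were preincubated 60 min with enzyme before substrate was added: serotonin for MAO-A, benzylamine for MAO-B. Clorgyline served as the irreversible, time-dependent reference. Values are reported as IC50, and the selectivity index was derived from the MAO-A and MAO-B IC50s.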

Mus musculus [4] = experiment: Toxicity in mouse assessed as mortality up to 250 mg/kg, po; type: organism-based; settings: in vivo
Summary of the method: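 Acute oral toxicity study in male mice, with oral dosing up to 250 mg/kg and mortality recorded.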

Mus musculus [5] = experiment: Toxicity in mouse up to dosed through parenteral route; settings: in vivo

Row | Compound | IC50 [1] [µM] | IC50 [2] [µM] | Selectivity Index [3] | Activity (Mus musculus [4]) | Activity (Mus musculus [5])
1 | COC(=O)[C@H](Cc1ccccc1)NC(=O)c1ccc(NC(=O)C(=O)c2ccccc2NC(C)=O)cc1 | 0.036 | 280 | 7770 | – | –
2 | COC(=O)CCCNC(=O)C(=O)c1ccccc1NC(C)=O | 0.062 | 950 | 15300 | – | –
3 | COC(=O)C[C@H](NC(=O)C(=O)c1ccccc1NC(C)=O)C(=O)OC | 0.058 | 460 | 7930 | – | –
4 | COC(=O)CCCNC(=O)c1ccc(NC(=O)C(=O)c2ccccc2NC(C)=O)cc1 | 0.049 | 590 | 12000 | – | –
5 | COC(=O)CCNC(=O)C(=O)c1ccccc1NC(C)=O | 0.033 | 990 | 30000 | Non-toxic | Non-toxic
6 | COC(=O)CCNC(=O)c1ccc(NC(=O)C(=O)c2ccccc2NC(C)=O)cc1 | 0.018 | 530 | 29400 | Non-toxic | Non-toxic
7 | COC(=O)C[C@H](NC(=O)c1ccc(NC(=O)C(=O)c2ccccc2NC(C)=O)cc1)C(=O)OC | 0.06 | 790 | 13200 | – | –
8 | CCOC(=O)c1ccc(NC(=O)C(=O)c2ccccc2NC(C)=O)cc1 | 0.083 | 990 | 11900 | – | –
9 | COC(=O)C1(NC(=O)c2ccc(NC(=O)C(=O)c3ccccc3NC(C)=O)cc2)CCCC1 | 0.048 | 380 | 7910 | – | –
10 | COC(=O)[C@@H](NC(=O)c1ccc(NC(=O)C(=O)c2ccccc2NC(C)=O)cc1)C(C)C | 0.0028 | 430 | 154000 | Non-toxic | Non-toxic
11 | CC(=O)N1C(=O)C(=O)c2ccccc21 | 0.056 | 380 | 6780 | – | –
12 | COC(=O)[C@H](CC(C)C)NC(=O)C(=O)c1ccccc1NC(C)=O | 0.072 | 480 | 6660 | – | –
13 | COC(=O)C(C)(C)NC(=O)c1ccc(NC(=O)C(=O)c2ccccc2NC(C)=O)cc1 | 0.043 | 360 | 8370 | – | –
14 | COC(=O)CCCCCNC(=O)C(=O)c1ccccc1NC(C)=O | 0.068 | 590 | 8670 | – | –
15 | COC(=O)CCCCCNC(=O)c1ccc(NC(=O)C(=O)c2ccccc2NC(C)=O)cc1 | 0.093 | 780 | 8380 | – | –
16 | COC(=O)[C@H](C)NC(=O)c1ccc(NC(=O)C(=O)c2ccccc2NC(C)=O)cc1 | 0.036 | 730 | 20300 | Non-toxic | Non-toxic
